System: MS2 coat protein
Test: apparent Kd, MS2 coat protein; higher = weaker binding; RNA-MaP array
How it was run: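 The designed RNAs, transcribed from sequenced DNA templates on an Illumina sequencing chip, were incubated with fluorescently labeled MS2 coat protein at room temperature. Protein ranged from 1.5 nM to 3 μM, with 0.8–1.5 h incubation at the lowest and 10–20 min at the highest concentrations, in Tris-HCl pH 7.5 buffer with KCl, MgCl2, BSA, DTT, tRNA and Tween20, with or without input ligand. The median of per-cluster binding-curve fits gives the apparent Kd, and designs measured on fewer than 10 clusters were excluded.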

[1] = designed as: OFF switch for tryptophan, no ligand
[2] = ligand present: tryptophan, designed as: OFF switch for tryptophan
[3] = designed as: OFF switch for flavin mononucleotide, no ligand
[4] = ligand present: flavin mononucleotide, designed as: OFF switch for flavin mononucleotide
[5] = designed as: ON switch for flavin mononucleotide, no ligand
[6] = ligand present: flavin mononucleotide, designed as: ON switch for flavin mononucleotide
[7] = designed as: ON switch for tryptophan, no ligand
[8] = ligand present: tryptophan, designed as: ON switch for tryptophan

Row | Sequence | apparent Kd [3] | apparent Kd [4] | apparent Kd [5] | apparent Kd [6] | further results
1 | GACAUAUGCUAUGCGCAGGCUACCCUCAGCCGAGGACCGGUACGGCCGCCACUCGUACUACCACAUGAGGAUCACCCAUGUUAUC |  |  |  |  | apparent Kd [1]: 0.0172 µM; apparent Kd [2]: 0.0182 µM
2 | CGGGUAACCGAGAAGGACUUAAGACUACGUUAAGUAGGAUAUCGAUUUGUUACAUGAGGAUCACCCAUGUCUGGUCUUGACCGC | 0.00866 µM | 0.00967 µM |  |  | 
3 | UUUGCAGUCGAGAAGGCAAACACAUGAGGAUCACCCAUGUAGACGAGGUAUGUUAUUUCGGGAGUUGAGGAUAUCGUGGUAGGU |  |  | 0.0278 µM | 0.0138 µM | 
4 | UCAUAGUCAGGAUAUUUAUUUGGCGGAGACUGCGGCCACCGAAAGAAGGGACAUGAGGAUCACCCAUGUAUCGG | 0.0163 µM | 0.0269 µM |  |  | 
5 | ACUCAUGCAAAGGAUAUAACAGUUACAGACUGAUUAGAAGGUUGGACAUGAGGAUCACCCAUGUACGACGCGGU | 0.00913 µM | 0.0284 µM |  |  | 
6 | GGUUUUUCUGUUAGGAUAUUUCAUGACAGGCGAUGAAAGAAGGAACAUGAGGAUCACCCAUGUGUUUGAGAUAA | 0.00957 µM | 0.0106 µM |  |  | 
7 | AACAGAAGACAGGAUAUUACUUAACCAGUAUUGUAAGAAGGGUCGACAUGAGGAUCACCCAUGUGAUCAUACUG | 0.0488 µM | 0.047 µM |  |  | 
8 | GAACAAUGCCUAGGAUAUCUUACGAUUGAAAACAGAGAAGGAGGGACCGAACAUGAGGAUCACCCAUGUAGAUGUGGGACGUGG | 0.0772 µM | 0.0845 µM |  |  | 
9 | GGGACACAUGAGGAUCACCCAUGUUGAUGACUUUGAGGAUAUUAGCAAAUUCUGGUCCGCUAAGAAGGCAAGGAAG |  |  | 0.0188 µM | 0.00982 µM | 
10 | AUACCACCUUCGGCCGCCACUAUGUAUGGGUUCCCAACGUUGAAGGACAUGAGGAUCACCCAUGUUAGGACCGGGAAAAGUGCCU |  |  |  |  | apparent Kd [1]: 0.0879 µM; apparent Kd [2]: 0.161 µM
11 | CCGGCGCGAUUAUGGGUUUGCUUUUACGAUACCAGCCGCGUUCCGGGCCCUUGGCAGCGUGUAACAUGAGGAUCACCCAUGUUCA |  |  |  |  | apparent Kd (ligand present: theophylline, designed as: OFF switch for theophylline): 0.0132 µM
12 | GCACUUAUAGCAGGAUAUCUUUAAACACCGAAAGGUAGCGGUACAUGAGGAUCACCCAUGUCAACAGAGAAGGGCUCAUAGUCU |  |  | 0.0111 µM | 0.00863 µM | 
13 | CGACGAUCAGAAGGAUAUUAAAUCGUCAAUCUCGUGACAUGAGGAUCACCCAUGUAGCCCGUGGUUAAGAAGGUCUUGGUUGUG | 0.0924 µM | 0.058 µM |  |  | 
14 | GCUAAUCCAGGAGGAUAUAGGUUCUUUUCUACACAUGAGGAUCACCCAUGUGCAUCCCGGCGUACCUAGAAGGCCUGUCUAAAA |  |  | 0.026 µM | 0.0155 µM | 
15 | AUAGAGGAUAAAGGAUAUGAGGUGAACAUCGAUUCAGAAGGUUAUCAGGAUACAUGAGGAUCACCCAUGUUUCCUUUGCUGUUG |  |  | 0.0385 µM | 0.0229 µM | 
16 | UCCGCGGAGACGGCCGCCACUGAGUGAGAAGUCGUGCUCUAACUACAUGAGGAUCACCCAUGUCCCAGGACCGGGUCGAAGUGUU |  |  |  |  | apparent Kd [7]: 0.214 µM; apparent Kd [8]: 0.103 µM
17 | CGUGAUCGCAGAAAGGAUAUUUGGCCUGUAACAUGAGGAUCACCCAUGUUCAAAUGUGACUUACUAAAGAAGGUUCGAAGAUCCAA |  |  | 0.00723 µM | 0.00711 µM | 
18 | GGAAAACACAAGAAGGCGUCGGACUGGGCGAGACGAGGAUAUUGUAGCUCUAAUCGUGGACAGACAUGAGGAUCACCCAUGUCG |  |  | 0.00793 µM | 0.00618 µM | 
19 | CUUCUUCGUGCAGGAUAUAAGGGAACACGAUGACAUGAGGAUCACCCAUGUUCUAUAAGCAGGCUUUAGAAGGGCAUUUUGGAU |  |  | 0.0271 µM | 0.0201 µM | 
20 | GUAGAGUCAGGAUAUGUCAACUGCUCUGUAAAGCUUGGUCGACAGAAGGGACAUGAGGAUCACCCAUGUGAAGG | 0.0341 µM | 0.0565 µM |  |  | 
21 | UGACACAUGAGGAUCACCCAUGUCGCGAAACGAGGACCGGUACGGCCGCCACUCGCACAAACUCCUCUCCAGCACCAGCUUUUAG |  |  |  |  | apparent Kd [7]: 0.0194 µM; apparent Kd [8]: 0.0155 µM
22 | GAACCCAAGGUGAGGAUAUUCGAAGCAACAAAAGGGAAGAAGGCACAUGAGGAUCACCCAUGUAAGAAAGAUAA | 0.00835 µM | 0.00952 µM |  |  | 
23 | CAUCAGGGAUCAGGAUAUACAAUGGGUACAUGAGGAUCACCCAUGUAGACGCCAACACUGUCAUUGUAGAAGGGAUUGAGCGAA |  |  | 0.0551 µM | 0.0298 µM | 
24 | AAUUGUGCAGGAUAUUCACAGGUGAACAUGAGGAUCACCCAUGUAGCAUGAGGUGUAAUCGAAGAAGGGCAGGUCC | 0.109 µM | 0.0728 µM |  |  | 
25 | ACAUAUUCCAGAGGAUAUUGUGGUAUCCAGUUAAGGAGAUCUUACAUGAGGAUCACCCAUGUGGACAAGAAGGCUGAACGCUCC |  |  | 0.0216 µM | 0.0147 µM | 
26 | AAUCGCCGUAAGAAGGCCACAUAAACAUGAGGAUCACCCAUGUACAGGCGACCUUUAUAUAAUGUGGAGGAUAUUAACUGCUUC | 0.0362 µM | 0.0905 µM |  |  | 
27 | CGCCCUAAAGAUAAGGAUAUUCAGUUAGUAACAUGAGGAUCACCCAUGUGCACAUUUCACUUGAUGAAGAAGGUAUCUGGAACAUU |  |  | 0.00827 µM | 0.0061 µM | 

Reference: the EternaBench riboswitch data
